Experimental data reported in ChEMBL document CHEMBL4145481, “Synthesis and biological evaluation of novel bavachinin analogs as anticancer agents” (Eur J Med Chem, 2018).
Activity calls are given as the source filed them. The calls are words filed in the database; no cut-off is given here.

Experiments:
HepG2 = test: Cytotoxicity against human HepG2 cells; type: functional, cell-based
HCT-116 [1] = test: Induction of mitochondrial membrane potential loss in human HCT116 cells after 24 hrs by rhodamine123 staining based fluorescence microscopic analysis; type: functional, cell-based
Summary of the method: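 Cells were seeded at 1×10^6/1.5 mL/well and treated 24 h at 3.6, 7.2 and 14.4 μM, with 5-FU at 5 μM as reference. Rhodamine-123 (10 nM) was added for the final 1 h. After a PBS wash, fluorescence was imaged by microscopy.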

HCT-116 [2] = test: Antimigratory activity against human HCT116 cells assessed as inhibition of wound closure up to 24 hrs by wound scratch assay; type: functional, cell-based
Summary of the method: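 HCT-116 cells were plated at 8×10^5/well and grown to 70–80% confluence, then serum-starved 24 h. The monolayer was scratched with a pipette tip and treated at 3.6, 7.2 and 14.4 μM for 24 h. Wounds were imaged at 0 and 24 h (20x). Percent wound closure was computed from wound areas relative to control; means ± SD, n = 3.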

HCT-116 [3] = test: Cytotoxicity against human HCT116 cells assessed as growth inhibition after 48 hrs by SRB assay; type: functional, cell-based; conditions: HCT-116, 48 h
Summary of the method: (§1)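 Cells were grown in RPMI-1640 with 10% FBS and penicillin/streptomycin at 37°C, 5% CO₂. Seeding was PC-3 7000, MCF-7 8000, A549 7500 and HCT-116 7000 cells/well, with 24 h attachment. Cells were exposed to 1, 5, 10, 30 and 50 μM for 48 h, with a 5-fluorouracil reference. Cells were TCA-fixed (1 h, 4°C) and stained with 0.4% SRB. Bound dye was dissolved in 10 mM Tris pH 10.4 and read at 540 nm. IC50 came from the concentration-response.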

PC-3 [4] = test: Cytotoxicity against human PC3 cells assessed as growth inhibition after 48 hrs by SRB assay; type: functional, cell-based; conditions: PC-3, 48 h; summary of the method: as §1
MCF7 [5] = test: Cytotoxicity against human MCF7 cells assessed as growth inhibition after 48 hrs by SRB assay; type: functional, cell-based; conditions: MCF7, 48 h; summary of the method: as §1
MCF7 [6] = test: Cytotoxicity against human MCF7 cells assessed as growth inhibition at 50 uM after 48 hrs by SRB assay relative to control; type: functional; conditions: MCF7, 48 h, read-out: GI
Summary of the method: (§2)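 SRB growth-inhibition run in RPMI-1640/10% FBS at 37°C, 5% CO₂. Cell lines were seeded (PC-3 7000, MCF-7 8000, A549 7500, HCT-116 7000/well) and attached 24 h. The treatment series included 50 μM, with 48 h exposure. Cells were cold-TCA fixed and stained with 0.4% SRB. Dye was solubilized in 10 mM Tris pH 10.4 and read at 540 nm against untreated control.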

PC-3 [7] = test: Cytotoxicity against human PC3 cells assessed as growth inhibition at 50 uM after 48 hrs by SRB assay relative to control; type: functional; conditions: PC-3, 48 h, read-out: GI; summary of the method: as §2
HCT-116 [8] = test: Cytotoxicity against human HCT116 cells assessed as growth inhibition at 50 uM after 48 hrs by SRB assay relative to control; type: functional; conditions: HCT-116, 48 h, read-out: GI; summary of the method: as §2
A549 [9] = test: Cytotoxicity against human A549 cells assessed as growth inhibition after 48 hrs by SRB assay; type: functional, cell-based; conditions: A549, 48 h; summary of the method: as §1
HCT-116 [10] = test: Induction of morphological changes in human HCT116 cells assessed as cell shrinkage after 24 hrs by phase contrast microscopic analysis; type: functional, cell-based
Summary of the method: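 HCT-116 cells were exposed 24 h to 3.6, 7.2 and 14.4 μM, alongside an untreated control. Morphology was photographed by phase contrast microscopy at 20x.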

A549 [11] = test: Cytotoxicity against human A549 cells assessed as growth inhibition at 50 uM after 48 hrs by SRB assay relative to control; type: functional; conditions: A549, 48 h, read-out: GI; summary of the method: as §2
HCT-116 [12] = test: Induction of apoptosis in human HCT116 cells assessed as PARP cleavage at 3.6 uM after 24 hrs by Western blot analysis; type: functional, cell-based
Summary of the method: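 HCT-116 cells were treated 24 h at 3.6, 7.2 and 14.4 μM. RIPA whole-cell lysates with protease/phosphatase inhibitors were BCA-quantified. Equal protein was run on 10% SDS-PAGE and transferred to PVDF, then blocked with 5% BSA/TBST for 1 h. Blots were probed with anti-PARP (1:1000) and β-actin (1:500, loading control) plus HRP secondaries. The read-out was the 89 kDa cleaved fragment.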

HCT-116 [13] = test: Anticlonogenic activity against human HCT116 cells incubated for 24 hrs measured up to 14 days by crystal violet staining-based assay; type: functional, cell-based
Summary of the method: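 HCT-116 cells (8x10^4/mL/well) were treated 24 h at 3.6, 7.2 and 14.4 μM. They were then trypsinized and re-seeded at 1000 cells/well, and grown about 14 days to colonies of >50 cells. Colonies were fixed in 4% formaldehyde and stained with 0.5% crystal violet. Colony number was expressed relative to untreated control, with 5-fluorouracil as reference; means ± SD, n = 3.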

| SMILES | IC50 (HepG2) [µM] | Activity (HCT-116 [1]) | inhibition (HCT-116 [2]) | IC50 (HCT-116 [3]) [µM] | IC50 (PC-3 [4]) [µM] | IC50 (MCF7 [5]) [µM] | inhibition of growth at 50 µM (MCF7 [6]) [%] | inhibition of growth at 50 µM (PC-3 [7]) [%] | inhibition of growth at 50 µM (HCT-116 [8]) [%] | IC50 (A549 [9]) [µM] | Activity (HCT-116 [10]) | inhibition of growth at 50 µM (A549 [11]) [%] | Activity (HCT-116 [12]) | Activity (HCT-116 [13]) |
| --- | --- | --- | --- | --- | --- | --- | --- | --- | --- | --- | --- | --- | --- | --- |
| COc1cc2c(cc1CC=C(C)C)C(=O)C[C@@H](c1ccc(OC3O[C@H](CO)[C@@H](O)[C@H](O)[C@H]3O)cc1)O2 (some centres undefined) | 48.5 | – | – | – | – | – | – | – | – | – | – | – | – | – |
| COc1ccc([C@@H]2C/C(=N/OCc3cn(-c4ccc(C(N)=O)cc4)nn3)c3cc(CC=C(C)C)c(OC)cc3O2)cc1 | – | Dose-dependent effect | Dose-dependent effect | 7.13 | 16.1 | 11.7 | 100 | 100 | 100 | 7.72 | Dose-dependent effect | 100 | Active | Dose-dependent effect |
